Measured values reported in ChEMBL document CHEMBL1136257, “New highly active taxoids from 9beta-dihydrobaccatin-9,10-acetals. Part 3” (Bioorg Med Chem Lett, 2003).
Values after ≈ are worked out from the molar mass of the structure shown.

Legend:
[1] = Solubility of compound in JP1 at pH 1.2 using UV assay; assay type: physicochemical; conditions: JP1, pH 1.2
[2] = Solubility in water using UV assay; assay type: physicochemical
PC-6 = test: Cytotoxic activity against human lung cancer PC-6 cell line; assay type: functional
Outline: (§1)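 Growth inhibition (IC50) of mouse leukemia P388 and human lung cancer PC-6 and PC-12 cells after 72 h continuous exposure to compound; IC50 taken as the concentration giving 50% growth inhibition.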

P388 = test: Cytotoxic activity against mouse leukemia P388 cell line; assay type: functional; outline: as §1
[3] = Solubility of compound in JP2 at pH 6.8 using UV assay; assay type: physicochemical; conditions: JP2, pH 6.8
PC-12 = test: Cytotoxic activity against human lung cancer PC-12 cell line

solubility [1] | solubility [2] | solubility [3] | Structure (SMILES) | GI50 (PC-6) | GI50 (P388) | GI50 (PC-12)
350 µg/mL (≈ 381 µM) | < 4 µg/mL | < 4 µg/mL | CC(=O)O[C@@]12CO[C@@H]1CC[C@@]1(C)[C@@H]3O[C@H](CN4CCOCC4)O[C@@H]3C3=C(C)[C@@H](OC(=O)[C@](C)(O)[C@@H](NC(=O)OC(C)(C)C)c4ccccc4)C[C@@](O)([C@@H](OC(=O)c4ccccc4)[C@@H]12)C3(C)C | 0.47 ng/mL (≈ 0.000511 µM) | 0.02 ng/mL (≈ 2.18e-05 µM) | 0.07 ng/mL (≈ 7.62e-05 µM)
 |  |  | CC(=O)O[C@H]1C(=O)[C@@]2(C)[C@H]([C@H](OC(=O)c3ccccc3)[C@]3(O)C[C@H](OC(=O)[C@H](O)[C@@H](NC(=O)c4ccccc4)c4ccccc4)C(C)=C1C3(C)C)[C@]1(OC(C)=O)CO[C@@H]1C[C@@H]2O [PACLITAXEL] | 1.27 ng/mL (≈ 0.00149 µM) | 2.93 ng/mL (≈ 0.00343 µM) | 539 ng/mL (≈ 0.631 µM)
1200 µg/mL (≈ 1330 µM) | < 4 µg/mL | < 4 µg/mL | CC(=O)O[C@@]12CO[C@@H]1CC[C@@]1(C)[C@@H]3O[C@H](CN4CCOCC4)O[C@@H]3C3=C(C)[C@@H](OC(=O)[C@H](O)[C@@H](NC(=O)OC(C)(C)C)c4ccccc4)C[C@@](O)([C@@H](OC(=O)c4ccccc4)[C@@H]12)C3(C)C | 0.38 ng/mL (≈ 0.00042 µM) | 0.02 ng/mL (≈ 2.21e-05 µM) | 0.02 ng/mL (≈ 2.21e-05 µM)
